This is a sample that favours compounds with a hit; in the whole collection about 2.9% have one here.
PG9 binder: binders of HIV-1 gp120 antibody PG9, primary screen, biochemical, TR-FRET | TR-FRET gp120-PG9 antibody binding | inhibition, % at 6.7 µM | 0.43% of 360,000 active | AID 624416, 2012; in the data active = inhibition above about 8.5%
NR1D1 modulator: modulators of Rev-erb alpha DNA binding, primary screen, biochemical, FITC-DNA, fluorescence polarization, uHTS; Nuclear receptor subfamily 1 group D member 1 (Homo sapiens), P20393; Rev-erbα–FITC-DNA binding, 90 min; activity, % at 10 µM; 0.79% of 370,000 active; AID 1259318, 2017;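 active = activity above about 14%, limit read from the data; passing the limit was not always enough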;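 note: 0% = DMSO wells with 35 nM protein and 100% = DMSO wells with 750 nM protein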
Target sequence (P20393 whole entry, looked up): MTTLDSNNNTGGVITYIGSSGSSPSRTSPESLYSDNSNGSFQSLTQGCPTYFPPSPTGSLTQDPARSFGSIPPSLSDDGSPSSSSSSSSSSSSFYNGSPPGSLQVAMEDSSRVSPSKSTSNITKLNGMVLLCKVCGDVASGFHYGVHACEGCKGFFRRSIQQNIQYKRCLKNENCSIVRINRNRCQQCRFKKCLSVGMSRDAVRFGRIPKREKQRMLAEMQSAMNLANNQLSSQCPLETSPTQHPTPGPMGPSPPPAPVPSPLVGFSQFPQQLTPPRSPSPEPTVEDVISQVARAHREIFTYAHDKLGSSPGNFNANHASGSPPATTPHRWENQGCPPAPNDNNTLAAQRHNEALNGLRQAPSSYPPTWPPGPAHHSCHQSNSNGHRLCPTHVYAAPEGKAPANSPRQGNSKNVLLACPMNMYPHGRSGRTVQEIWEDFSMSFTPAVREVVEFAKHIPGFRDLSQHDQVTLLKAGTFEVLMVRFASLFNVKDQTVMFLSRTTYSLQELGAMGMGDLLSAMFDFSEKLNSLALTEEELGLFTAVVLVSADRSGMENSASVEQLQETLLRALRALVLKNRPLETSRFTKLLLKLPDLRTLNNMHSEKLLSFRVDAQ
TAG inh: inhibitors of triacylglycerol accumulation, primary screen, cell-based, uHTS, fluorescence, H9c2 | H9c2 cells, Nile Red lipid (TAG) fluorescence; cells loaded with 200 µM oleic acid | inhibition, % at 12.5 µM | 0.66% of 230,000 active | AID 651582, 2012;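 active = pattern-corrected inhibition of lipid staining of at least 50% with the nuclear-stain viability signal not falling by more than 50%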;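 note: 0% = DMSO wells and 100% = triacsin C control wells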
beta cell repl: inducers of MIN6 beta-cell proliferation, primary screen, ATP luminescence, uHTS | AID 2380, 2010 | 0.29% of 330,000 active | proliferation, % at 10 µM | MIN6 cells proliferation, ATPlite luminescence, 48 h; cells starved in 0.2% serum; 100% = growth in 10% serum;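 active = compounds whose signal lies at least 3.5 SD above the mean of all wells on their plate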;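 note: 0% = DMSO-treated cells in low-serum medium and 100% = 10% serum control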
iPSC survival up: enhancers of single-cell hiPSC survival, primary screen, ATPlite luminescence | 100% = ROCK inhibitor wells, 0% = DMSO | survival enhancement, % at 20 µM | 0.044% of 360,000 active; in the data active = survival enhancement above about 18%;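 note: cells exposed to compounds for 16 hours before the ATP read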
T cruzi repl: inhibitors of intracellular T. cruzi growth, primary screen, luminescence, NIH3T3 host cells; T. cruzi beta-gal in NIH3T3, 90 h; inhibition, % (no concentration beside the values); 1.4% of 300,000 active; AID 1885, 2009;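 active = mean inhibition across valid replicates above about 55%, limit read from the data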;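 note: signal also drops with host cell toxicity which is not excluded here; 0% = plate median of DMSO wells and 100% = zero luminescence signal; higher percent means less beta-gal luminescence so fewer parasites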
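Assay system: NIH/3T3 host cells with β-galactosidase reporter T. cruzi; input: 5,000 host fibroblasts per well; compound: single 50 nL compound addition per well in DMSO; timing: ≥90 h infection period, 3 h prior cell attachment; measured by: GalScreen β-gal luminescence, detergent lysis, 60 min; evaluation: percent inhibition of parasite-derived β-gal signal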
Rev-erbA confirm: modulators of Rev-erb alpha DNA binding, confirmation, biochemical, FITC-DNA, fluorescence polarization, single point. shares compounds with NR1D1 modulator. 90 min. activation, % at 25 µM. 61% of 3,000 active;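 active = activation at or above a set limit, or at least 3 SD above the negative control mean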;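 note: 0% = 35 nM protein with DMSO and 100% = 750 nM protein high control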
RORg DNA counter: modulation of RORgamma DNA binding, dose response, counter-screen for Rev-erb alpha modulator project, biochemical, fluorescence polarization, FITC-DNA; shares compounds with NR1D1 modulator; purified RORgamma protein-FITC-DNA binding; IC50, µM; 8% of 910 active; AID 1259320, 2017;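 active = Compounds whose fitted half-maximal concentration for disrupting protein-DNA binding is below 10 micromolar; the record names Rev-erb in its text, so the target is in doubt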
An asterisk follows results filed as active; nt = not tested or not shown.

SMILES	PG9 binder	NR1D1 modulator	TAG inh	beta cell repl	iPSC survival up	T cruzi repl	Rev-erbA confirm	others
O=C(CSc1ccc2nnc(CCNC(=O)c3ccccc3)n2n1)NCc1ccc(F)cc1	-4.0	-4.2	19.0	0.0	-0.4	7.0	nt
Clc1ccc(-c2nn3c(-c4ccccc4)nnc3s2)cc1	3.1	23.9*	14.3	0.4	3.0	17.4	15.0
O=c1c(C(c2ccc(Cl)cc2)c2c(O)nc3n(c2=O)CCCS3)c(O)nc2n1CCCS2	-0.5	-1.4	1.0	-1.8	0.1	-6.2	nt
O=C(Nc1nc(-c2ccc3c(c2)Cc2ccccc2-3)cs1)c1ccccc1	-2.6	50.0*	nt	0.8	-1.3	-6.1	14.0
Fc1ccc(-c2nc3ccc(Br)cn3c2Cc2ccccc2)cc1	3.1	19.7*	-11.3	nt	-1.6	nt	12.8*
O=C(Nc1cc(S(=O)(=O)N2CCOCC2)ccc1N1CCCCC1)c1cc(-c2ccccn2)nc2ccccc12	-1.1	24.6*	13.3	-2.7	0.7	-0.6	2.4
COc1ccc(C(=O)N2CCN(C3CCCCC3)CC2)c(OC)c1	2.0	4.6	nt	0.8	2.7	7.5	nt
CN1/C(=C\C=C2/C(=O)Oc3ccccc3C2=O)C(C)(C)c2ccccc21	-1.7	58.8*	nt	nt	nt	12.3	53.4*	RORg DNA counter=>40
COc1ccc(Cn2ccnc2SCC(=O)Nc2cccc(NC(C)=O)c2)cc1	0.5	3.8	-1.0	-1.5	0.3	-10.1	nt
COc1ccc(C(=O)N=c2sc3ccccc3n2C)cc1	2.4	51.9*	11.2	-2.0	-0.3	11.6	23.1*
CCOC(=O)/C(C#N)=C/Nc1ccsc1C(=O)OC	0.9	22.5*	-4.8	7.3	-0.2	-1.2	10.7
CCOC(=O)c1sc(NC(=S)NC(=O)c2ccc(OC)cc2)nc1C	-0.5	83.1*	-1.9	-3.1	-0.3	2.5	65.5*	RORg DNA counter=>40
Cc1ccc(CNc2ncnc3cc(Cl)ccc23)cc1	-0.1	0.8	nt	-7.1	-0.6	-9.4	nt
CCN(C(=O)CSc1nc(C)nc2sc(C)c(C)c12)c1ccc(F)cc1	2.2	24.4*	-15.2	2.9	0.3	nt	8.5
O=C(C1=NN[C@@H]2C(=O)N(Cc3ccccc3)C(=O)[C@H]12)c1ccc([N+](=O)[O-])cc1	-0.2	15.9*	-22.1	-0.5	-0.4	-8.8	4.2
CN(C)c1ccc(P(=O)(Nc2cccc(C(F)(F)F)c2)N2CCOCC2)c(NC(=O)c2cccs2)c1 (stereo unspecified)	0.9	32.5*	nt	-6.2	0.3	10.3	2.5
COc1cc2[nH]c(=O)c(C(=O)NCc3ccc(F)cc3)c(O)c2cc1OC	0.8	25.2*	nt	-1.8	1.1	-6.5	18.8*
CCN(CC)c1ccc(/C=c2\sc3nnc(-c4ccccc4Cl)n3c2=O)cc1	-1.5	18.9*	-1.7	-2.4	0.6	-9.5	13.6
O=C(CSc1nc(Nc2ccccc2)nc(N2CCOCC2)n1)Nc1cccc([N+](=O)[O-])c1	-1.9	2.0	43.9	-7.4	0.1	45.6	nt
CCOc1cccc2cc(-c3cn4cc(C)ccc4n3)c(=O)oc12	2.6	53.0*	18.8	-5.2	-6.4	3.1	24.5*
COC(=O)C(NNc1ccccc1C)(NC(=O)c1ccc(F)cc1)C(F)(F)F (stereo unspecified)	-3.9	-0.9	13.5	-2.8	-1.2	-35.2	nt
CCC(C(=O)NC1C(=O)N2C(C(=O)O)=C(CSc3nnc(C)s3)CSC12)c1ccccc1 (stereo unspecified)	0.1	-1.5	-8.3	-1.5	-0.4	nt	nt
COc1ccc(C2Nc3ccccc3C(=O)N2NS(=O)(=O)c2ccccc2)c(OC)c1 (stereo unspecified)	0.1	-4.2	nt	0.0	-0.2	-20.7	nt
CCOC(=O)c1sc(NC(=O)c2ccc(S(=O)(=O)N(CC)CC)cc2)nc1C	-0.1	152.3*	16.4	1.2	-1.0	2.7	93.5*	RORg DNA counter=>40
COCC1CCCCN1Cc1cn[nH]c1-c1ccc(OC)cc1OC (stereo unspecified)	0.0	-4.3	-10.0	0.9	-0.5	-1.3	nt
SMILES	PG9 binder	NR1D1 modulator	TAG inh	beta cell repl	iPSC survival up	T cruzi repl	Rev-erbA confirm	others
Fc1cccc(CSc2ncnc3c2oc2ccccc23)c1	-1.3	122.2*	4.2	3.0	-1.6	5.5	153.9*	RORg DNA counter=6.31*
O=C(N/N=C/c1cc(Cl)cc([N+](=O)[O-])c1O)c1cccc(S(=O)(=O)N2CCOCC2)c1	-0.6	0.0	-31.7	-3.7	-0.4	nt	nt
O=C(CSc1nc2ccccc2c(=O)n1-c1ccc(F)cc1)Nc1cc(S(=O)(=O)N2CCOCC2)ccc1Cl	-1.2	65.2*	nt	0.0	0.6	5.6	33.5*	RORg DNA counter=>40
COC(=O)Cn1c(=NC(=O)c2ccc(S(=O)(=O)N3CCc4ccccc4C3)cc2)sc2cc(OC)ccc21	6.5	39.5*	nt	0.0	-2.2	-4.2	2.2
COc1ccccc1CNc1nc2cc(-c3sccc3C)sc2c(=O)n1C	0.6	29.2*	-3.6	nt	-2.1	nt	20.3*
Cc1ccc2c(COC(=O)c3n[nH]c4ccccc34)cc(=O)oc2c1	6.1	17.1*	16.4	-3.2	-1.2	4.7	14.6
CSc1nc(-c2ccc(C)cc2)nc(N)c1C#N	1.6	30.6*	5.4	0.9	-0.6	18.1	8.3
Clc1ccc(-c2nc3ccc(Br)cn3c2Cc2ccccc2)cc1	7.2	23.3*	-4.8	nt	-0.1	nt	19.7*
COc1ccc(C2/C(=C(\O)c3ccc4c(c3)OCCO4)C(=O)C(=O)N2Cc2cccnc2)cc1OC (stereo unspecified)	3.1	-6.2	nt	-2.5	-0.1	-9.8	nt
CC(=O)NC(c1ccc(F)c(F)c1)c1nc(-c2ccc(F)c(Cl)c2)cs1 (stereo unspecified)	0.5	41.9*	-4.2	nt	-2.2	nt	-4.8
CCOC(=O)c1nn2c(C(F)(F)F)cc(-c3ccc(OC)cc3)nc2c1Br	-1.2	40.6*	4.5	-0.5	-0.5	8.1	4.9
CCOC(=O)c1sc2c(c1C)C(c1cccs1)C1=C(CCCC1=O)N2 (stereo unspecified)	1.7	3.8	nt	-2.6	1.1	39.9	nt
CCCOC(=O)c1ccc(NC(=O)CN(C)Cc2cccs2)cc1	-0.4	-4.8	nt	-2.0	0.1	4.8	nt
O=C(Nc1nc2ccc(Cl)cc2s1)c1ccc(N2CCCCC2)c([N+](=O)[O-])c1	-2.5	0.1	nt	-5.1	-0.3	33.8	nt
Cc1ccc(-c2nnn(CC(=O)N(CC(=O)NC3CCCC3)c3ccc(F)cc3)n2)o1	-0.9	0.0	nt	-1.7	-0.5	-1.7	nt

Compound activity (PubChem)
